In assay [1] the target is T1, Hypoxanthine-guanine phosphoribosyltransferase (Homo sapiens) (UniProt P00492).
T1 sequence (whole entry): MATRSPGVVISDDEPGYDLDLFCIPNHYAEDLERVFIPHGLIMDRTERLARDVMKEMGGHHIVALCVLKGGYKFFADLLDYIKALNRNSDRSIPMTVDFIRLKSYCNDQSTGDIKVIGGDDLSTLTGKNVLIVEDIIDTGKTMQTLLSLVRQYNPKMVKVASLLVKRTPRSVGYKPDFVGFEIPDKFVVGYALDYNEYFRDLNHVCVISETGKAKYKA
In words: Ability to inhibit hypoxanthine-guanine phosphoribosyltransferase in crude extracts of H.Ep.-2 cells.

Another assay has as its system Plasmodium berghei. Put plainly: Activity against Plasmodium berghei in mice (Mus musculus). The class given is functional, organism-based. The gist of the method:
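Mice infected with P. berghei; survival time (life span) of treated mice was the read-out.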
Further: test concentration or dose not given here.

Turning to `Nc1nc(O)c2c(ncn2CCNC(=O)c2ccc(S(=O)(=O)F)cc2)n1`, the values for the Activity entry (in assay [1]; with Plasmodium berghei) were “No inhibition” and “Not significant”, respectively.
For `[N-]=[N+]=NCCn1cnc2nc(N)nc(O)c21`, in that order: “No inhibition” and “Not significant”.
Take `Nc1nc(O)c2c(ncn2Cc2ccc(NC(=O)c3ccc(S(=O)(=O)F)cc3)cc2)n1`: the Activity entry in assay [1] was “No inhibition”; with Plasmodium berghei, “Not significant”.
For `NCC(O)Cn1cnc2nc(N)nc(O)c21` (stereo not drawn), in that order: “No inhibition” and “Not significant”.
Consider `Nc1nc(O)c2c(ncn2Cc2cccc([N+](=O)[O-])c2)n1`, for which the Activity result was “No inhibition” in assay [1] and “Not significant” in the assay on Plasmodium berghei.
Consider `Nc1nc(O)c2c(ncn2CCCS(=O)(=O)O)n1`, for which the Activity result in assay [1] was “No inhibition”; in the assay on Plasmodium berghei, “Not significant”.
For `Nc1nc(O)c2c(ncn2CC=O)n1`, in that order: “No inhibition” and “Not significant”.
For `Nc1nc(O)c2c(n1)[n+](C1O[C@H](CO)[C@@H](O)[C@H]1O)cn2CCO` (stereo partly drawn) the same measures were “No inhibition” and “Not significant”.
For `Nc1nc2c(ncn2[C@@H]2O[C@H](CO)[C@@H](O)[C@H]2O)c(=O)[nH]1` the same measures were “No inhibition” and “Not significant”.
On to `Nc1nc(O)c2c(ncn2CC(O)CNC(=O)c2ccc(S(=O)(=O)F)cc2)n1` (stereo not drawn), for which the Activity entry in assay [1] is “No inhibition”; with Plasmodium berghei, “Not significant”.
In the case of `Nc1nc(O)c2c(ncn2Cc2cccc(NC(=O)c3cccc(S(=O)(=O)F)c3)c2)n1`, the Activity entry is “No inhibition” in assay [1] and “Not significant” with Plasmodium berghei.
Consider `Nc1nc(O)c2c(ncn2Cc2cccc(NC(=O)CBr)c2)n1`, for which the Activity entry in assay [1] was “No inhibition”; in the assay on Plasmodium berghei, “Not significant”.
On to `[N-]=[N+]=NCC(O)Cn1cnc2nc(N)nc(O)c21` (stereo not drawn), for which the Activity result in assay [1] was “No inhibition”; in the assay with Plasmodium berghei, “Not significant”.
For `Nc1cccc(Cn2cnc3nc(N)nc(O)c32)c1` the same measures were “No inhibition” and “Not significant”.
For `Nc1nc(O)c2c(ncn2CCCl)n1` the same measures were “No inhibition” and “Not significant”.
For `Nc1nc(O)c2c(ncn2Cc2ccc(NC(=O)CBr)cc2)n1` the same measures were “No inhibition” and “Not significant”.
Take `Nc1nc(O)c2c(ncn2CCNC(=O)c2ccc(Cl)cc2)n1`: the Activity result was “No inhibition” in assay [1] and “Not significant” in the assay with Plasmodium berghei.
For `Nc1nc(O)c2c(ncn2CC(O)CNC(=O)CBr)n1` (stereo not drawn), in that order: “No inhibition” and “Not significant”.
For `Nc1nc(O)c2c(ncn2CCNC(=O)c2cccc(S(=O)(=O)F)c2)n1`, in that order: “No inhibition” and “Not significant”.
For `Nc1nc(O)c2c(ncn2CCO)n1`, in that order: “No inhibition” and “Not significant”.
With `O=[N+]([O-])c1ccc(Cn2cnc3ncnc(O)c32)cc1`, the Activity entry in assay [1] was “No inhibition”; in the assay with Plasmodium berghei, “Not significant”.
For the compound `OCCn1cnc2ncnc(O)c21`, the Activity entry is “No inhibition” in assay [1] and “Not significant” in the assay with Plasmodium berghei.
In the case of `O=C(Nc1ccc(Cn2cnc3ncnc(O)c32)cc1)c1ccc(Cl)cc1`, the Activity entry is “No inhibition” in assay [1] and “Not significant” in the assay on Plasmodium berghei.
For `Nc1ccc(Cn2cnc3ncnc(O)c32)cc1`, in that order: “No inhibition” and “Not significant”.
On to `Nc1nc(O)c2c(ncn2CC(O)CN2C(=O)c3ccccc3C2=O)n1` (stereo not drawn), for which the results for the Activity entry (in assay [1]; with Plasmodium berghei) were “No inhibition” and “Not significant”, respectively.
For `Nc1nc(O)c2c(ncn2CC(O)CNC(=O)c2cccc(S(=O)(=O)F)c2)n1` (stereo not drawn), in that order: “No inhibition” and “Not significant”.
For `Oc1ncnc2ncn(CC(O)CCl)c12` (stereo not drawn), in that order: “No inhibition” and “Not significant”.
Turning to `O=C1c2ccccc2C(=O)N1CC(O)Cn1cnc2ncnc(O)c21` (stereo not drawn), the figures for the Activity entry (in assay [1]; with Plasmodium berghei) were “No inhibition” and “Not significant”, respectively.
For `CCOC(=O)/C=C/Cn1cnc2nc(N)nc(O)c21` the same measures were “No inhibition” and “Not significant”.
For `OCC(O)Cn1cnc2ncnc(O)c21` (stereo not drawn) the same measures were “No inhibition” and “Not significant”.
For `O=C(CBr)Nc1ccc(Cn2cnc3ncnc(O)c32)cc1`, in that order: “No inhibition” and “Not significant”.
In the case of `Nc1ccc(Cn2cnc3nc(N)nc(O)c32)cc1`, the Activity entry in assay [1] is “No inhibition”; in the assay on Plasmodium berghei it was “Not significant”.
For `Nc1nc(O)c2c(ncn2Cc2ccc(NC(=O)c3cccc(S(=O)(=O)F)c3)cc2)n1` the same measures were “No inhibition” and “Not significant”.
For `Nc1nc(O)c2c(ncn2CC(O)CCl)n1` (stereo not drawn) the same measures were “No inhibition” and “Not significant”.
For `Nc1nc(O)c2c(ncn2CC(O)CO)n1` (stereo not drawn), in that order: “No inhibition” and “Not significant”.
Regarding `Nc1nc(O)c2c(ncn2Cc2ccc([N+](=O)[O-])cc2)n1`, the Activity entry in assay [1] was “No inhibition”; in the assay on Plasmodium berghei it was “Not significant”.
For `CC(=O)OCC1OC([n+]2cn(CCO)c3c(O)nc(N)nc32)C(OC(C)=O)C1OC(C)=O` (stereo not drawn), in that order: “No inhibition” and “Not significant”.
For `Nc1nc(O)c2c(ncn2Cc2cccc(NC(=O)c3ccc(Cl)cc3)c2)n1` the same measures were “No inhibition” and “Not significant”.
For `O=C(Nc1ccc(Cn2cnc3ncnc(O)c32)cc1)c1ccc(S(=O)(=O)F)cc1`, in that order: “No inhibition” and “Not significant”.
Consider `Nc1nc(O)c2c(ncn2CC(O)CNC(=O)c2ccc(Cl)cc2)n1` (stereo not drawn), for which the Activity entry in assay [1] is “No inhibition”; with Plasmodium berghei it was “Not significant”.
For `CC(=O)OC[C@H]1O[C@@H](N2C=NC3C(=O)N=C(N)N=C32)[C@H](OC(C)=O)[C@@H]1OC(C)=O` (stereo partly drawn), in that order: “No inhibition” and “Not significant”.
As to `Nc1nc(O)c2c(n1)nc(Cl)n2CCCl`, the results for the Activity result (in assay [1]; with Plasmodium berghei) were “No inhibition” and “Not significant”, respectively.
For `Nc1nc(O)c2c(ncn2Cc2ccc(NC(=O)c3ccc(Cl)cc3)cc2)n1`, in that order: “No inhibition” and “Not significant”.
For `O=[N+]([O-])c1cccc(Cn2cnc3ncnc(O)c32)c1`, in that order: “No inhibition” and “Not significant”.
Consider `O=C(Nc1ccc(Cn2cnc3ncnc(O)c32)cc1)c1cccc(S(=O)(=O)F)c1`, for which the Activity entry in assay [1] was “No inhibition”; in the assay on Plasmodium berghei, “Not significant”.
For `Nc1nc(O)c2c(ncn2CCNC(=O)CBr)n1` the same measures were “No inhibition” and “Not significant”.
On to `Nc1nc(O)c2c(ncn2Cc2cccc(NC(=O)c3ccc(S(=O)(=O)F)cc3)c2)n1`, for which the Activity result was “No inhibition” in assay [1] and “Not significant” in the assay on Plasmodium berghei.
For `Nc1cccc(Cn2cnc3ncnc(O)c32)c1`, in that order: “No inhibition” and “Not significant”.
For `NCCn1cnc2nc(N)nc(O)c21` the same measures were “No inhibition” and “Not significant”.

The values above are taken from ChEMBL document CHEMBL1121416, “Synthesis of potential inhibitors of hypoxanthine-guanine phosphoribosyltransferase for testing as antiprotozoal agents. 1. 7-Substituted 6-oxopurines” (J Med Chem, 1980).
